Measurements from ChEMBL document CHEMBL1221355, “Substituted biaryl pyrazoles as sodium channel blockers” (Bioorg Med Chem Lett, 2010).

Test system: Liver microsomes
Assay: Metabolic stability in rat liver microsomes after 60 mins
Type: functional
Conditions: Microsome; call rule not given here
In short: (§1)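 Compound incubated for 60 min with liver microsomal preparations. Conversion to the carboxylic acid metabolite formed by carboxamide hydrolysis was followed.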

| Compound | Stability |
| --- | --- |
| Cc1cc(C(N)=O)nn1-c1cccc(-c2ccc(C(F)(F)F)cc2C(F)(F)F)c1 | Unstable |

Test system: Rattus norvegicus
Assay: Antiallodynic activity in rat spinal nerve ligation model of neuropathic pain assessed as reversal of allodynia at 30 mg/kg, po after 4 hrs
Type: functional
Conditions: not given
In short: (§2)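 Rat spinal nerve ligation (Chung) neuropathic pain model; compound given orally as a single dose (10 or 30 mg/kg). Allodynia reversal read at 2 h and 4 h after dosing, expressed as percent reversal.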

| Compound | Activity [%] |
| --- | --- |
| Cc1cc(C(N)=O)nn1-c1cccc(-c2ccc(C(F)(F)F)cc2C(F)(F)F)c1 | 55 |

Test system: Rattus norvegicus
Assay: Antiallodynic activity in rat spinal nerve ligation model of neuropathic pain assessed as reversal of mechanical allodynia at 3 mg/kg, po bid for 2 days measured after 2 hrs post final dose
Type: functional
Conditions: not given
In short: (§3)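 Rat spinal nerve ligation (Chung) model; oral dosing at 3 mg/kg bid for 2 days. Reversal of mechanical allodynia read at 2 h and 4 h, expressed as percent reversal; significance given as p values.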

| Compound | Activity [%] |
| --- | --- |
| Cc1cc(C(N)=O)nn1-c1cccc(-c2ccc(C(F)(F)F)cc2C(F)(F)F)c1 | 80 |

Test system: not listed separately
Assay: Oral bioavailability in rat
Type: ADME, organism-based
Conditions: in vivo

| Compound | bioavailability [%] |
| --- | --- |
| Cc1cc(C(N)=O)nn1-c1cccc(-c2ccc(C(F)(F)F)cc2C(F)(F)F)c1 | 55 |

Test system: Rattus norvegicus
Assay: Antiallodynic activity in rat spinal nerve ligation model of neuropathic pain assessed as reversal of allodynia at 10 mg/kg, po after 2 hrs
Type: functional
Conditions: not given
In short: as §2

| Compound | Activity [%] |
| --- | --- |
| Cc1cc(C(N)=O)nn1-c1cccc(-c2ccccc2C(F)(F)F)c1 | 14 |
| Cc1cc(C(N)=O)nn1-c1cccc(-c2ccc(Cl)cc2C(F)(F)F)c1 | 8 |
| Cc1cc(C(N)=O)nn1-c1cccc(-c2c(C(F)(F)F)cccc2C(F)(F)F)c1 | 16 |
| Cc1cc(C(N)=O)nn1-c1cccc(-c2c(F)cccc2C(F)(F)F)c1 | 12 |
| Cc1cc(C(N)=O)nn1-c1cccc(-c2ccccc2OCC(F)(F)C(F)(F)F)c1 | 15 |
| Cc1cc(C(N)=O)nn1-c1cccc(-c2ccc(C(F)(F)F)cc2C(F)(F)F)c1 | 35 |

Test system: Rattus norvegicus
Assay: Antiallodynic activity in rat spinal nerve ligation model of neuropathic pain assessed as reversal of allodynia at 10 mg/kg, po after 4 hrs
Type: functional
Conditions: not given
In short: as §2

| Compound | Activity [%] |
| --- | --- |
| Cc1cc(C(N)=O)nn1-c1cccc(-c2ccccc2C(F)(F)F)c1 | 19 |
| Cc1cc(C(N)=O)nn1-c1cccc(-c2ccc(Cl)cc2C(F)(F)F)c1 | 0 |
| Cc1cc(C(N)=O)nn1-c1cccc(-c2c(C(F)(F)F)cccc2C(F)(F)F)c1 | 6 |
| Cc1cc(C(N)=O)nn1-c1cccc(-c2c(F)cccc2C(F)(F)F)c1 | 2 |
| Cc1cc(C(N)=O)nn1-c1cccc(-c2ccccc2OCC(F)(F)C(F)(F)F)c1 | 9 |
| Cc1cc(C(N)=O)nn1-c1cccc(-c2ccc(C(F)(F)F)cc2C(F)(F)F)c1 | 32 |

Biological target: hERG (KCNH2) (Homo sapiens, UniProt Q12809)
Assay: Displacement of [35S][…] from human ERG channel at 10 uM
Conditions: not given
In short: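 hERG binding assay measuring displacement of 35S-labeled MK-0499, a known hERG blocker. Test compound at 10 μM; result expressed as percent inhibition of binding.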

Sequence of hERG (KCNH2) (Q12809 whole entry): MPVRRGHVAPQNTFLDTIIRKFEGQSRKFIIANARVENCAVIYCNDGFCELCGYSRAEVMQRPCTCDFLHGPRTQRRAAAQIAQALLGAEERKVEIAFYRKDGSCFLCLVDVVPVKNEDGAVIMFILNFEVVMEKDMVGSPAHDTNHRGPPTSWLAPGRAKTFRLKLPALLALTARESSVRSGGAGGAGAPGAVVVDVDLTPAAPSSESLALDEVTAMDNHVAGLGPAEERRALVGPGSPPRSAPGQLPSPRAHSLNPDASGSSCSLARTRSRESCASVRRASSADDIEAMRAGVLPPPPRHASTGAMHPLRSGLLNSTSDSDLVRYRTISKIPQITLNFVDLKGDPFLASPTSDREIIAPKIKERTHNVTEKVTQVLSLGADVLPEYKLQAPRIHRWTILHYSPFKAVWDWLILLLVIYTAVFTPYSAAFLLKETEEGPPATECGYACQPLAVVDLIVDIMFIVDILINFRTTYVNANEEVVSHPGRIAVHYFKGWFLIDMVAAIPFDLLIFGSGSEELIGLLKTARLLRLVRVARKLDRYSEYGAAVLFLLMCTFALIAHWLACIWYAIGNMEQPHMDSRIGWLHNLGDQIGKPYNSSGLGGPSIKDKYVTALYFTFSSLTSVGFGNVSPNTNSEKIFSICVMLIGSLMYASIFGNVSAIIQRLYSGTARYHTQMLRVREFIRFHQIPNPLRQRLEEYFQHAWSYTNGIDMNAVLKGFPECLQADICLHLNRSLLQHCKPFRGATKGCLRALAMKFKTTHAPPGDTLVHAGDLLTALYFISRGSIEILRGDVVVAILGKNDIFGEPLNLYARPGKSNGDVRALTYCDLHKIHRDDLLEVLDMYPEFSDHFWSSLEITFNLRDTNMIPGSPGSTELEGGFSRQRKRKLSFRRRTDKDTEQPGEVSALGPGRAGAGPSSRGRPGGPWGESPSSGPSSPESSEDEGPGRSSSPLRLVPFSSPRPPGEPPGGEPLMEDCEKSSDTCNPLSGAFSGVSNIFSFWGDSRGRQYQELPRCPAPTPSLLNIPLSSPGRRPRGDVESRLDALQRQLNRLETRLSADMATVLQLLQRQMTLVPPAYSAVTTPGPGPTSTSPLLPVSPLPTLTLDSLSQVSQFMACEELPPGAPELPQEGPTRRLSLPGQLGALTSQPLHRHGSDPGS

| Compound | inhibition at 10 µM [%] |
| --- | --- |
| Cc1cc(C(N)=O)nn1-c1cccc(-c2ccccc2C(F)(F)F)c1 | 68 |
| Cc1cc(C(N)=O)nn1-c1cccc(-c2ccc(Cl)cc2C(F)(F)F)c1 | 45 |
| Cc1cc(C(N)=O)nn1-c1cccc(-c2c(C(F)(F)F)cccc2C(F)(F)F)c1 | 67 |
| Cc1cc(C(N)=O)nn1-c1cccc(-c2c(F)cccc2C(F)(F)F)c1 | 74 |
| Cc1cc(C(N)=O)nn1-c1cccc(-c2ccccc2OCC(F)(F)C(F)(F)F)c1 | 49 |
| Cc1cc(C(N)=O)nn1-c1cccc(-c2ccc(C(F)(F)F)cc2C(F)(F)F)c1 | 53 |

Test system: not listed separately
Assay: Half life in dog
Type: ADME, organism-based, Canis lupus familiaris
Conditions: in vivo

| Compound | half-life [h] |
| --- | --- |
| Cc1cc(C(N)=O)nn1-c1cccc(-c2ccc(C(F)(F)F)cc2C(F)(F)F)c1 | 1.4 |

Biological target: Sodium channel protein type 9 subunit alpha (Homo sapiens, UniProt Q15858)
Assay: Inhibition of human Nav 1.7 channel by voltage-ion-probe-reader
Conditions: not given
In short: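 Functional membrane-potential FRET assay on voltage-gated hNav1.7, read on a voltage-ion-probe reader (VIPR). Results given as IC50 or as percent inhibition at 10 μM.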

Sequence of Sodium channel protein type 9 subunit alpha (Q15858 whole entry): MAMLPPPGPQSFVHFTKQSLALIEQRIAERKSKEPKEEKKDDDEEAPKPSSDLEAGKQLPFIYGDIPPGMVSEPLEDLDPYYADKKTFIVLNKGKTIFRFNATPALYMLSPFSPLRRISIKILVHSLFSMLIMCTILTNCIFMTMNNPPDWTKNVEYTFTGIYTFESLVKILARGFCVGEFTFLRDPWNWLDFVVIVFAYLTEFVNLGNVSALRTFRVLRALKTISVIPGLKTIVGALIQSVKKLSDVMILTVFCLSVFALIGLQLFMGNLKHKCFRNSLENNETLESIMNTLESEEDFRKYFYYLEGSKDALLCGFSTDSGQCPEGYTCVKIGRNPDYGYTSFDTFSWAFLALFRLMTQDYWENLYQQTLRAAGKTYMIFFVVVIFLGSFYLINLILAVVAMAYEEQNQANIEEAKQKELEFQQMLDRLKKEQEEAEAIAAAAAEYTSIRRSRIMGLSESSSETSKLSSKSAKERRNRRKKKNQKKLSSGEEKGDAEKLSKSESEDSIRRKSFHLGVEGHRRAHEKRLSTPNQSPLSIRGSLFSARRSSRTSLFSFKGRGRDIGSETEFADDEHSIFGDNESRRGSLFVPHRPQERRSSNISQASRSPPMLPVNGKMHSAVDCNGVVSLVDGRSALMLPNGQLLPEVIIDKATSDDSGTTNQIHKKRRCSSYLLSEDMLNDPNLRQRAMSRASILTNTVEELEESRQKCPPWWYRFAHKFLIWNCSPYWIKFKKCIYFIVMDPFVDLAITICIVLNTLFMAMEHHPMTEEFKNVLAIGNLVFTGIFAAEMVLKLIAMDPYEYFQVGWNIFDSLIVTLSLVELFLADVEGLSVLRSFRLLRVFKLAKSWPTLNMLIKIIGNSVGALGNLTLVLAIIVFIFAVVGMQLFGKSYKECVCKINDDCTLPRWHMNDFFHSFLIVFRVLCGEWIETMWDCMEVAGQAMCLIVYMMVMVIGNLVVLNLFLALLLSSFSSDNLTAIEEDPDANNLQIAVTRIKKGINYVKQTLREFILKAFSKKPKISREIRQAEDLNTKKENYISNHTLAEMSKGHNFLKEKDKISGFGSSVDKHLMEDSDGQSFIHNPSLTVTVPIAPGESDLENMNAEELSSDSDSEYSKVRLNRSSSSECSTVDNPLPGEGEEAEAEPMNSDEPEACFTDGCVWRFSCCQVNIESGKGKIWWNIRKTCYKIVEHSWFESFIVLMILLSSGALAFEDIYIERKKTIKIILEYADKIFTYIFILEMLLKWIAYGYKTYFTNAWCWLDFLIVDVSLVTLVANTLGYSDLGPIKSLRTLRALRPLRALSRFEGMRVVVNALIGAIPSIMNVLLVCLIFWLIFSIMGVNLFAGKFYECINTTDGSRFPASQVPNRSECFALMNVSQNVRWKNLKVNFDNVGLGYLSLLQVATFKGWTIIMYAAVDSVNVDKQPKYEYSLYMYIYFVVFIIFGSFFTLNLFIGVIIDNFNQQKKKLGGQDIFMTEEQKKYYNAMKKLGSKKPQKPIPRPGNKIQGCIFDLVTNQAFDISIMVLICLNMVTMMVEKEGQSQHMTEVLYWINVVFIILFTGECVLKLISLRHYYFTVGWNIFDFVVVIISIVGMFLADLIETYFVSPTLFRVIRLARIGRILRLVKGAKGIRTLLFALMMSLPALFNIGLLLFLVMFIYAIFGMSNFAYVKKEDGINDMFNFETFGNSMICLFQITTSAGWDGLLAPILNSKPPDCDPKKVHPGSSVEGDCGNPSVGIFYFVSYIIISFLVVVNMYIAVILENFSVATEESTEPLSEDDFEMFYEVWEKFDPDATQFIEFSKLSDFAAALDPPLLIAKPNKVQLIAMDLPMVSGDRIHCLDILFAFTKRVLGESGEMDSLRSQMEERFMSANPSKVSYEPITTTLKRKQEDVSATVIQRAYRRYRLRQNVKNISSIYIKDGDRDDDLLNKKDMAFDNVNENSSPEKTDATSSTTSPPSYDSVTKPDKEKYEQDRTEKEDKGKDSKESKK

| Compound | IC50 [nM] |
| --- | --- |
| Cc1cc(C(N)=O)nn1-c1cccc(-c2ccccc2C(F)(F)F)c1 | 163 |
| Cc1cc(C(N)=O)nn1-c1cccc(-c2ccc(Cl)cc2C(F)(F)F)c1 | 243 |
| Cc1cc(C(N)=O)nn1-c1cccc(-c2c(C(F)(F)F)cccc2C(F)(F)F)c1 | 41 |
| Cc1cc(C(N)=O)nn1-c1cccc(-c2c(F)cccc2C(F)(F)F)c1 | 71 |
| Cc1cc(C(N)=O)nn1-c1cccc(-c2ccccc2OCC(F)(F)C(F)(F)F)c1 | 128 |
| Cc1cc(C(N)=O)nn1-c1cccc(-c2ccc(C(F)(F)F)cc2C(F)(F)F)c1 | 426 |

Test system: Rattus norvegicus
Assay: Antiallodynic activity in rat spinal nerve ligation model of neuropathic pain assessed as reversal of allodynia at 30 mg/kg, po after 2 hrs
Type: functional
Conditions: not given
In short: as §2

| Compound | Activity [%] |
| --- | --- |
| Cc1cc(C(N)=O)nn1-c1cccc(-c2ccc(C(F)(F)F)cc2C(F)(F)F)c1 | 69 |

Test system: Rattus norvegicus
Assay: Neurotoxicity in rat assessed as effect on motor coordination by measuring reduced latency at 30 mg/kg, po by rotarod test
Type: toxicity, organism-based
Design: dose 30 mg/kg, route oral
Conditions: in vivo
In short: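 Rat rotarod test of motor coordination after oral dosing (30 or 100 mg/kg). Read-out is latency on the rotarod.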

| Compound | Activity |
| --- | --- |
| Cc1cc(C(N)=O)nn1-c1cccc(-c2ccc(C(F)(F)F)cc2C(F)(F)F)c1 | Not Active |

Test system: not listed separately
Assay: Half life in rat
Type: ADME, organism-based
Conditions: in vivo

| Compound | half-life [h] |
| --- | --- |
| Cc1cc(C(N)=O)nn1-c1cccc(-c2ccc(C(F)(F)F)cc2C(F)(F)F)c1 | 2 |

Biological target: Cytochrome P450 3A4 (Homo sapiens, UniProt P08684)
Assay: Inhibition of CYP3A4
Type: ADME
Conditions: not given

Sequence of Cytochrome P450 3A4 (P08684 whole entry): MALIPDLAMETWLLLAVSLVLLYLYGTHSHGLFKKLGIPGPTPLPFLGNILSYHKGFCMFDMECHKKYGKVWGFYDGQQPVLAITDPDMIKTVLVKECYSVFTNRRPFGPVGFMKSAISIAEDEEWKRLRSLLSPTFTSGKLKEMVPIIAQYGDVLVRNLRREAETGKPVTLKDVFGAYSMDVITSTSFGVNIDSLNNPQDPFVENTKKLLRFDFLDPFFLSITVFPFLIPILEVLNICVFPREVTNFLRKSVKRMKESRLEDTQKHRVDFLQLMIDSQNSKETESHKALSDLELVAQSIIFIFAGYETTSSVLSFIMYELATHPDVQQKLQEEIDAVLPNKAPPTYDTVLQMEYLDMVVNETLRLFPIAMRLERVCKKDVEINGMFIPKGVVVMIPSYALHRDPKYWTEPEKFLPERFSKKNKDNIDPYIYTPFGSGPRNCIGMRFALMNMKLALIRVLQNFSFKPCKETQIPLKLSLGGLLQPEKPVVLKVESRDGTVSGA

| Compound | IC50 [nM] |
| --- | --- |
| Cc1cc(C(N)=O)nn1-c1cccc(-c2ccc(C(F)(F)F)cc2C(F)(F)F)c1 | > 100000 |

Test system: Liver
Assay: Metabolic stability in dog liver microsomes after 60 mins
Type: functional
Conditions: Canis lupus familiaris, Microsome
In short: as §1

| Compound | Stability |
| --- | --- |
| Cc1cc(C(N)=O)nn1-c1cccc(-c2ccc(C(F)(F)F)cc2C(F)(F)F)c1 | Stable |

Test system: not listed separately
Assay: Volume of distribution in rat
Type: ADME, organism-based
Conditions: in vivo

| Compound | Vd [L/kg] |
| --- | --- |
| Cc1cc(C(N)=O)nn1-c1cccc(-c2ccc(C(F)(F)F)cc2C(F)(F)F)c1 | 3.1 |

Test system: Mus musculus
Assay: Anticonvulsant activity in mouse assessed as protection against maximal electric shock-induced tonic seizures at 10 mg/kg, po after 4 hrs
Type: functional
Conditions: not given
In short: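 Mouse maximal electroshock (MES) seizure model. Oral dose 10 mg/kg, given 4 h before the shock. Read-out is protection from tonic seizures, expressed as percent.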

| Compound | Activity [%] |
| --- | --- |
| Cc1cc(C(N)=O)nn1-c1cccc(-c2ccc(C(F)(F)F)cc2C(F)(F)F)c1 | 90 |

Test system: not listed separately
Assay: Oral bioavailability dog
Type: ADME, organism-based, Canis lupus familiaris
Conditions: in vivo

| Compound | bioavailability [%] |
| --- | --- |
| Cc1cc(C(N)=O)nn1-c1cccc(-c2ccc(C(F)(F)F)cc2C(F)(F)F)c1 | 50 |

Biological target: Cytochrome P450 2D6 (Homo sapiens, UniProt P10635)
Assay: Inhibition of CYP2D6
Type: ADME
Conditions: not given

Sequence of Cytochrome P450 2D6 (P10635 whole entry): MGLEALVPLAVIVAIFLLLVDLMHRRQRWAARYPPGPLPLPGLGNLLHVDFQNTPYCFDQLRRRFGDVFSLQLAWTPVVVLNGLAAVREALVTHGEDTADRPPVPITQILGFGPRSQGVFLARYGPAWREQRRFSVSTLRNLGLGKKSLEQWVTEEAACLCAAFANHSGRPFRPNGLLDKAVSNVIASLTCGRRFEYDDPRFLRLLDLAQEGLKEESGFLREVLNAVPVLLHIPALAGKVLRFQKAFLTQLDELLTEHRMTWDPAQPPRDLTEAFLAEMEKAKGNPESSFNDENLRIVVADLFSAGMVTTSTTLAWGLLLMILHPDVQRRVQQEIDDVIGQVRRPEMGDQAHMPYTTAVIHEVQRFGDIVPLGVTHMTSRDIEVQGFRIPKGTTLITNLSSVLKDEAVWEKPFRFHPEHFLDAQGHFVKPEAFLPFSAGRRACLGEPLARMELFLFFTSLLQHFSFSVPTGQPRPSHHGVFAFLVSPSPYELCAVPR

| Compound | IC50 [nM] |
| --- | --- |
| Cc1cc(C(N)=O)nn1-c1cccc(-c2ccc(C(F)(F)F)cc2C(F)(F)F)c1 | > 100000 |

Organism: Canis familiaris
Assay: Plasma clearance in dog
Type: ADME, organism-based, Canis lupus familiaris
Conditions: in vivo

| Compound | clearance [mL/min/kg] |
| --- | --- |
| Cc1cc(C(N)=O)nn1-c1cccc(-c2ccc(C(F)(F)F)cc2C(F)(F)F)c1 | 16 |

Organism: Macaca mulatta
Assay: Metabolic stability in monkey liver microsomes after 60 mins
Type: functional
Conditions: Microsome
In short: as §1

| Compound | Stability |
| --- | --- |
| Cc1cc(C(N)=O)nn1-c1cccc(-c2ccc(C(F)(F)F)cc2C(F)(F)F)c1 | Stable |

Biological target: Cytochrome P450 2C9 (Homo sapiens, UniProt P11712)
Assay: Inhibition of CYP2C9
Type: ADME
Conditions: not given

Sequence of Cytochrome P450 2C9 (P11712 whole entry): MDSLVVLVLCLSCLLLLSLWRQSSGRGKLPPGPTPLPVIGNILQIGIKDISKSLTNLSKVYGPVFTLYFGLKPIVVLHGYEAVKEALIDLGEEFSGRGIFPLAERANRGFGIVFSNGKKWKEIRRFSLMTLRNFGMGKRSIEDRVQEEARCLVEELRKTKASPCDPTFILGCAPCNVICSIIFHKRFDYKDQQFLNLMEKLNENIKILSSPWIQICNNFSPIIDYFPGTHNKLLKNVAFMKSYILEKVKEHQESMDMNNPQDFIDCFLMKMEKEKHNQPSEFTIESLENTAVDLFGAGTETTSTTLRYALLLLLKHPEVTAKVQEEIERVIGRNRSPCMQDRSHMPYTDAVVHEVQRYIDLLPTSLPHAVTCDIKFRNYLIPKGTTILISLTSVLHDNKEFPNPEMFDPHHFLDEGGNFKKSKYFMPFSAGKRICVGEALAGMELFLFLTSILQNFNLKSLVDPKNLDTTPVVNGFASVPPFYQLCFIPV

| Compound | IC50 [nM] |
| --- | --- |
| Cc1cc(C(N)=O)nn1-c1cccc(-c2ccc(C(F)(F)F)cc2C(F)(F)F)c1 | 9000 |

Test system: Rattus norvegicus
Assay: Antiallodynic activity in rat spinal nerve ligation model of neuropathic pain assessed as reversal of mechanical allodynia at 3 mg/kg, po bid for 2 days measured after 4 hrs post final dose
Type: functional
Conditions: not given
In short: as §3

| Compound | Activity [%] |
| --- | --- |
| Cc1cc(C(N)=O)nn1-c1cccc(-c2ccc(C(F)(F)F)cc2C(F)(F)F)c1 | 87 |

Test system: not listed separately
Assay: Volume of distribution in dog
Type: ADME, organism-based, Canis lupus familiaris
Conditions: in vivo

| Compound | Vd [L/kg] |
| --- | --- |
| Cc1cc(C(N)=O)nn1-c1cccc(-c2ccc(C(F)(F)F)cc2C(F)(F)F)c1 | 1.43 |

Organism: Rattus norvegicus
Assay: Plasma clearance in rat
Type: ADME, organism-based
Conditions: in vivo

| Compound | clearance [mL/min/kg] |
| --- | --- |
| Cc1cc(C(N)=O)nn1-c1cccc(-c2ccc(C(F)(F)F)cc2C(F)(F)F)c1 | 11 |

Biological target: T1, Nuclear receptor subfamily 1 group I member 2 (Homo sapiens, UniProt O75469)
T1 sequence (O75469 whole entry): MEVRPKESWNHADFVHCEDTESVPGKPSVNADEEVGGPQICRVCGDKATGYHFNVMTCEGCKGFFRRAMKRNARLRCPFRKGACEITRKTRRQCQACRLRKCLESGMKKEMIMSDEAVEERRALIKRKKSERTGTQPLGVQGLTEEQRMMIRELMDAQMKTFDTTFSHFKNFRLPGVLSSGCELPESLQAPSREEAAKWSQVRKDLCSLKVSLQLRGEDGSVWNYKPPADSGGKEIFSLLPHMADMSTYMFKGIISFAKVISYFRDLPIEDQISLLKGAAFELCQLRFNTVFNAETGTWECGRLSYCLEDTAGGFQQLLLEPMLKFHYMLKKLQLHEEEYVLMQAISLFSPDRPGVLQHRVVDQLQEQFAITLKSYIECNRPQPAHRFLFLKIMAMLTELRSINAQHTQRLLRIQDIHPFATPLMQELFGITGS
Assay: Induction of human PXR by induction assay
Conditions: not given

| Compound | IC50 [nM] |
| --- | --- |
| Cc1cc(C(N)=O)nn1-c1cccc(-c2ccc(C(F)(F)F)cc2C(F)(F)F)c1 | > 25000 |

Test system: Liver microsomes
Assay: Metabolic stability in human liver microsomes after 60 mins
Type: functional
Conditions: Microsome
In short: as §1

| Compound | Stability |
| --- | --- |
| Cc1cc(C(N)=O)nn1-c1cccc(-c2ccc(C(F)(F)F)cc2C(F)(F)F)c1 | Stable |
